Bioassay records as filed in PubChem BioAssay.
Shown are actives, neighbours in structure and some others; about 3.7% of the full set was active somewhere.
proCasp7 act – counter-screen for procaspase-3 activators: activators of human procaspase-7; recombinant procaspase-7, Ac-DEVD-pNA absorbance 405 nm; D23A/D198A/D206A triple mutant, cannot self-cleave; scale: DMSO 0, 5 µM enzyme 100; activation, % at 8.5 µM; actives 0.093% (n = 330,000); AID 463210;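 active means percent activation above the screen-wide mean plus 3 SD, cut at about 25% in these data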
Target sequence (P55210 whole entry D23A/D198A/D206A): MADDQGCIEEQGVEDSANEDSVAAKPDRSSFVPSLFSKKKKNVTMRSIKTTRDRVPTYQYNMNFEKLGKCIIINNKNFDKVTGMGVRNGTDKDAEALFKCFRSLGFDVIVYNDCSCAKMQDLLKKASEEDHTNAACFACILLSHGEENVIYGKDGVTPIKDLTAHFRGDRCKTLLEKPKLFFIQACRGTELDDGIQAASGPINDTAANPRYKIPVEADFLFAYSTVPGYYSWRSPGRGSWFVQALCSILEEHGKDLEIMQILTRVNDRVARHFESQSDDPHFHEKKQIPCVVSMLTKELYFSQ
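System: Uncleavable procaspase-7 mutant enzyme; Amount: 2 µM procaspase-7 mutant as dispensed; Schedule: 1 h compound preincubation, 2 h substrate cleavage, 25 °C; Measured by: 405 nm absorbance of p-nitroaniline; Evaluation: percent activation from buffer-corrected 0–120 min absorbance change; Control set: low DMSO alone, high DMSO plus 5 µM PC-7.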
proCasp3 act – procaspase-3 (human) activation; recombinant procaspase-3 D3A, Ac-DEVD-pNA absorbance 405 nm; AID 463141; activation, % at 8.5 µM; actives 0.11% (n = 330,000); P42574;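 active means activation above the mean of all tested compounds plus 3 SD, cut at about 21% in these data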;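 further: 0% = DMSO alone and 100% = DMSO wells spiked with extra 5 µM PC-3 D3A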
Target sequence (P42574 whole entry D9A/D28A/D175A): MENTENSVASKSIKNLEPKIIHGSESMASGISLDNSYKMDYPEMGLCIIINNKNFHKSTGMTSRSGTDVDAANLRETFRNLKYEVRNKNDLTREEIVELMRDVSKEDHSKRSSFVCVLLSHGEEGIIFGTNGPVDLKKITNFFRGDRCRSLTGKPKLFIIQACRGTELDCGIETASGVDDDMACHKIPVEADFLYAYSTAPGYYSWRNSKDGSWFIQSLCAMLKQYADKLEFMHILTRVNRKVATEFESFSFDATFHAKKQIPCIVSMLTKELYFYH
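Assay system – Procaspase-3 D3A mutant · Benchmarks – DMSO low control, extra-enzyme high control · Technique – 405 nm absorbance of p-nitroaniline, reads at 0 and 120 min · Doses – 8.5 µM nominal · Measure – % activation between DMSO and enzyme-spiked controls · Also added – Ac-DEVD-pNA chromogenic peptide substrate · Schedule – 1 h compound preincubation, 2 h substrate hydrolysis at 25 °C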
aDG glyco act – increases alpha dystroglycan glycosylation. Pro5-aDG cells, alpha-DG glycosylation AlphaScreen (IIH6); 0% Pro5, 100% B10-LARGE cell signal. activation, % at 10 µM. actives 0.22% (n = 360,000). AID 624168;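 active means activation of at least 8% versus controls, or a plate z-score of at least 8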;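 further: Pro5 are CHO cells carrying HIG-tagged alpha-DG that lacks glycosylation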
NR3A LBD binder – modulators (binders) of human NR3A ligand-binding domain; AID 1259313; NR3A LBD differential scanning fluorimetry, Tm shift; 0% = protein alone, 100% = glycine-bound protein; Tm shift relative to glycine control, % at 25 µM; actives 2.5% (n = 340,000);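 active means melting temperature shift of at least 10% of the positive control shift, at one fixed dose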
MPTP inh – blocks calcium-induced mitochondrial swelling; actives 1.4% (n = 360,000); isolated mouse mitochondria, Ca2+ swelling absorbance, 30 min; inhibition, % at 10 µM; AID 602449;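 active means inhibition of 50% or more, scaled per plate between neutral and stimulator controls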;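 further: 0% = DMSO wells given calcium and 100% = 1 mM EGTA wells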
* = called active by the depositor; x = not tested or not shown.

SMILES	proCasp7 act	proCasp3 act	aDG glyco act	NR3A LBD binder	MPTP inh
COC(=O)C1=CN(c2ccc(Oc3ccccc3)cc2)C(N)=C(C#N)C1c1ccc(-c2ccccc2)cc1 (stereo unspecified)	x	x	0	x	1
COC(=O)c1cc(S(=O)(=O)Nc2nn(C)c3ccccc23)oc1C	2	-11	0	11*	2
COc1ccc(C(=O)O/N=C(\N)c2ccc(Br)cc2)cc1	-10	-2	0	20*	1
COc1cccc(NC(=O)Nc2nc(-c3ccc(OC)c(OC)c3)cs2)c1	6	-4	0	23*	19
COCCOc1ccc(C(F)(F)F)cc1NC(=O)COC(=O)C12CC3CC(CC(O)(C3)C1)C2	-12	-6	0	26*	-3
COc1ccccc1Nc1ccc(Nc2ccccc2OC)nn1	-7	-3	0	12*	4
CNc1c(NS(=O)(=O)c2ccc(OC)c(Cl)c2)c(=O)oc2ccccc12	12	2	0	16*	-2
COc1ccc(Cl)cc1NC(=O)c1cc(-c2ccccc2O)n[nH]1	6	7	1	24*	21
CCOCCCNC(=O)C1(O)c2cc(Br)ccc2NC(=O)N1c1ccc(CC)cc1 (stereo unspecified)	-1	9	0	18*	-1
COc1ccc(N2CCN(CCOc3ccc4c(C)cc(=O)oc4c3)CC2)cc1	6	11	0	4	1
O=C(CC1S/C(=N/N=C/c2cccs2)NC1=O)Nc1ccc(Cl)c(Cl)c1 (stereo unspecified)	15	7	0	28*	-2
Cc1cc([N+](=O)[O-])c2[nH]c(C(=O)N/N=C/c3ccccc3C(=O)O)c(-c3ccccc3)c2c1	x	x	0	29*	2
Cc1ccc(NC(=O)CN2C(=O)CCS(=O)(=O)c3ccccc32)cc1Cl	2	3	0	15*	0
CCOc1cc(/C=C2/NC(=O)N(Cc3ccccc3F)C2=O)ccc1O	-5	-12	0	30*	4
Cc1ccc(/C=N/NC(=O)c2nnn(-c3nonc3N)c2CSc2ccccc2)s1	0	0	0	30*	1
COc1cc(NC(=O)c2nccnc2N)cc(C(=O)Nc2cccc(C(F)(F)F)c2)c1	13	-29	0	0	1
O=C(/C=C/c1ccc(S(=O)(=O)N2CCOCC2)cc1)Nc1cc(F)ccc1F	9	-6	0	32*	2
CCOC(=O)C1(C)CCCN(C(=O)c2cccc3ccccc23)C1 (stereo unspecified)	x	x	0	x	0
CCCCOC(=O)c1nc(Cl)c(Cl)c(N)c1Cl	-4	1	0	13*	0
Fc1cccc(Nc2ncnc3sc4c(c23)CCC4)c1	10	-1	0	13*	0
Cc1nc2c(cnn2-c2ccccc2Cl)c(=O)n1-c1ccc(N2CCC(C)CC2)cc1	-6	1	1	1	2
COc1ccc(C(=O)C(=NN)c2ccccc2)cc1	x	x	0	x	-1
COc1ccc(Cl)cc1Cn1c(C)c(C(=O)NCc2ccc3c(c2)OCCO3)sc1=O	x	x	0	x	-1
CCOCCCNC(=O)C1(O)c2ccccc2NC(=O)N1c1ccc(Cl)cc1 (stereo unspecified)	-1	-2	0	12*	7
COc1ccc(NC(=O)c2cc3ccccc3o2)cc1	11	-5	0	2	2
SMILES	proCasp7 act	proCasp3 act	aDG glyco act	NR3A LBD binder	MPTP inh
O=C(Nc1ccccc1C(=O)N1CCCCC1)c1cccs1	9	0	0	2	0
N#CCC(=O)N/N=C/c1cn(Cc2ccc(Cl)c(Cl)c2)c2ccccc12	-11	-19	0	31*	5
COc1ccc(C(=O)NCC(c2ccco2)N2CCOCC2)cc1 (stereo unspecified)	x	x	0	x	-1
Cc1ccc(C(=O)Nc2ccc(S(=O)(=O)N3CCN(C)CC3)cc2)cc1	0	4	0	-2	0
CCCN(CCC)Cc1c(C(=O)N/N=C/c2cccs2)nnn1-c1nonc1N	7	2	0	-13	0
O=C1N=c2ccccc2=C1c1sc(Nc2ccc(O)cc2)nc1O	x	x	0	13*	1
O=C(COc1ccccc1)Nc1ccncc1Cl	1	7	0	-1	0
O=C(NCCC1=CCCCC1)C(=O)NCc1ccccc1	6	-6	0	-4	1
COc1ccc(S(=O)(=O)NC(N)=NCCc2ccccc2)cc1	-4	-8	0	1	-1
CC1(C)CC2CC(C)(CN2C(=O)COC(=O)c2cccc(O)c2)C1 (stereo unspecified)	5	10	0	-1	-1
COC(=O)/C=C1\SC(=NC(=O)c2cccc([N+](=O)[O-])c2)NC1=O	-8	-1	0	13*	-1
CN(C(=O)c1cccc(NC(=O)Cc2ccc(NC(=O)C3CCN(S(=O)(=O)c4cccc([N+](=O)[O-])c4)CC3)cc2)c1)C1CC1	x	x	0	0	-2
CC(C)=CCc1c(O)cc2c(=O)c3ccc(O)cc3oc2c1O	5	0	0	25*	3
COC(=O)Cc1c(C)c2ccc(OCC(C)=O)c(C)c2oc1=O	13	-9	0	1	1
C=CCn1c(=NC(=O)c2ccc(S(=O)(=O)N3CCc4ccccc4C3)cc2)sc2cc(S(N)(=O)=O)ccc21	0	-1	0	19*	-4
COc1ccc(/C=N/NC(=O)c2ccc(COCC(F)(F)C(F)F)cc2)cc1	4	8	0	12*	1
CCN1CCN(C2=C(NS(=O)(=O)c3ccc(Br)cc3)C(=O)c3ccccc3C2=O)CC1	-7	4	7.7*	-6	0
CSc1nnc2c(=O)[nH]c(=O)n(C)c2n1	x	x	0	0	-1
CCOC(=O)c1sc(=S)n(-c2cc(F)ccc2F)c1N	-7	0	0	14*	0
CCc1ccc(S(=O)(=O)c2n[nH]n3c2nc(=O)c2ccccc23)cc1	20	13	0	-11	33
O=C(/C=C/c1ccco1)NC(=S)Nc1nc(-c2ccc3ccccc3c2)cs1	2	6	-1	33*	4
O=C(COc1ncnc2c1cnn2-c1ccccc1)Nc1ccc(S(=O)(=O)N2CCCCC2)cc1	7	-1	0	18*	5
COc1cc(NC(=O)[C@H]2O[C@@H](n3cnc4c(N)ncnc43)[C@H](O)[C@@H]2O)cc(OC)c1OC	x	x	0	x	-1
COc1ccc(/C=N/NC(=O)c2ccncc2)c(OC)c1	-2	8	0	20*	-1
CC(C)C[C@H](NC(=O)CC[C@H]1O[C@@H](n2ccc(=O)[nH]c2=O)[C@H](O)[C@@H]1O)C(=O)O	x	x	1	x	-1
